Test results published in ChEMBL document CHEMBL1124799, “1,4-bis(3-oxo-2,3-dihydropyridazin-6-yl)benzene analogues: potent phosphodiesterase inhibitors and inodilators” (1990).

Assays:
Felis catus [1] = assay: The dose required to cause 50% increase in the contractility and inotropic activity as dLVP/dt(max) in anesthetized cat; format: functional
Outline: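 Pentobarbitone-anesthetized cats (60 mg/kg ip), given pempidine 5 mg/kg and then propranolol 1 mg/kg iv plus 3–4 mg/kg sc. Cats responding to isoprenaline 0.01–0.1 μg/kg iv with less than a 100% contractility rise were rejected. Test compound given as an iv bolus, with dLVP/dt(max) as the read-out. ED50 is the dose giving a 50% rise over control, from dose-response curves, mean of ≥2 experiments. Duration was scored by the time for dLVP/dt to return to control.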

[2] = tested on: Phosphodiesterase 3 (Felis catus); assay: Inhibition of phosphodiesterase 3 enzyme activity by 50%
Felis catus [3] = assay: ED15 is the dose producing 15% decrease in autoperfused hindquarters perfusion pressure in anesthetized cat; format: functional
Outline: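 Anesthetized cats (either sex, 1.9–2.5 kg; pentobarbitone 60 mg/kg ip), ganglion-blocked with pempidine 5 mg/kg, then β-blocked with propranolol 1 mg/kg iv plus 3–4 mg/kg sc, heparinized 500 units/kg iv. Hindquarters autoperfused via the descending aorta. Test compound given as an iv bolus. ED15 taken as the dose lowering perfusion pressure by 15%, from dose-response curves, mean of ≥2 experiments.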

[4] = tested on: Phosphodiesterase 3 (Felis catus); assay: Inhibition of Phosphodiesterase 3

Structure (SMILES)	ED50 (Felis catus [1]) [µmol/kg]	IC50 [2] [µM]	ED15 (Felis catus [3]) [µM/kg]	IC50 [4] [µM]
CC(=O)Nc1ccc(C2=NNC(=O)CC2)cc1	0.19	7.13	0.2	–
Oc1ccc(-c2cccc(-c3ccc(O)nn3)c2)nn1	–	3.9	3.23	–
CC1CC(O)=NN=C1c1ccc(-n2ccnc2)cc1 (configuration not stated) [CI-930]	0.18	–	0.09	–
Oc1ccc(-c2ccc(-c3ccc(O)nn3)cc2)nn1	0.04	0.33	0.06	–
CC1CC(=O)NN=C1c1ccc(-c2ccc(O)nn2)cc1 (configuration not stated)	0.02	0.07	0.01	–
CC(=O)Nc1ccc(-c2ccc(O)nn2)cc1	–	6.38	–	–
CC1CC(=O)NN=C1c1ccc(C(N)=O)cc1 (configuration not stated)	0.07	2.23	0.1	–
Oc1ccc(-c2ccc(-c3ccc(O)nn3)s2)nn1	0.73	0.49	0.38	–
Cc1cc(O)nnc1-c1ccc(-c2nnc(O)cc2C)cc1	–	37.5	–	–
CC1CC(=O)NN=C1c1ccc(C2=NNC(=O)CC2C)cc1 (configuration not stated)	0.06	0.11	0.04	–
Oc1ccc(-c2ccc(-c3ccc(-c4ccc(O)nn4)cc3)cc2)nn1	–	> 100	–	–
CC1SC(=O)NN=C1c1ccc(C2=NNC(=O)SC2C)cc1 (configuration not stated)	0.13	–	0.09	0.08
O=C1CCC(c2ccc(-n3ccnc3)cc2)=NN1 [IMAZODAN]	0.64	–	0.42	–
O=C1CCC(c2ccc(C3=NNC(=O)CC3)cc2)=NN1	0.55	0.64	0.12	–
CC1CC(=O)NN=C1c1ccc(N)cc1 (configuration not stated)	1.7	37	0.5	–
Nc1ccc(-c2ccc(O)nn2)cc1	–	22.8	–	–
Nc1ccc(C2=NNC(=O)CC2)cc1	4.43	61.7	1.4	–
CC(=O)Nc1ccc(C2=NNC(=O)CC2C)cc1 (configuration not stated)	0.03	–	0.08	–
